Bioassay records deposited in PubChem BioAssay by several laboratories.
TNAP inh noacc = TNAP (human) inhibition, acceptor-free conditions | P05186 | purified TNAP, CDP-star luminescence, 30 min | inhibition, % at 20 µM | 200,000 compounds, 0.26% hits | AID 1012;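 active = tissue-nonspecific alkaline phosphatase inhibition above about 50% at 20 µM in the single-dose screen, limit read from the data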;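 note: 0% = DMSO negative control and 100% = EDTA positive control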
Target sequence (P05186 whole entry, looked up): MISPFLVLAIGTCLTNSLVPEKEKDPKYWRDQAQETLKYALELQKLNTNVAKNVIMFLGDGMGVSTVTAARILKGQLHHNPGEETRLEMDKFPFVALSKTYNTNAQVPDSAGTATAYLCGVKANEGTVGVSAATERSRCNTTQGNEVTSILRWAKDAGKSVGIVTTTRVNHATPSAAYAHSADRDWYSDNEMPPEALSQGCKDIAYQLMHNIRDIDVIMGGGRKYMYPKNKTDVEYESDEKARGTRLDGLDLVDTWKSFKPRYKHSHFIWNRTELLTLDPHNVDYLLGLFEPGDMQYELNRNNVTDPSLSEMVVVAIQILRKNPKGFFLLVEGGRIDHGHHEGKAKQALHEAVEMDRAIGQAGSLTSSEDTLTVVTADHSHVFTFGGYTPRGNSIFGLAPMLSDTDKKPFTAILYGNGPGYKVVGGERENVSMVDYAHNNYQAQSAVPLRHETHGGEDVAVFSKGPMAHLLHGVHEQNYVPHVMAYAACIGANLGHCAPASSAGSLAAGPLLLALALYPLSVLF
TNAP act hi DEA = activators of human TNAP at high phosphate acceptor concentration; P05186; purified TNAP, CDP-star luminescence, 1 M DEA, 30 min; stronger effect = higher value; 0 = EDTA background, 1 = DMSO-only activity; activation factor at 20 µM; 200,000 tested, under 10 active; AID 1136;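 active = activation factor at least 2 at 20 µM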
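Measured by: Luminescent substrate turnover signal | Test system: Human TNAP | Input: TNAP 1/800 final | Dosing: 20 µM single point | Schedule: 30 min, room temperature | Controls: EDTA wells as negative control, DMSO wells as positive control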
Ins promoter up = MIN6 insulin promoter up-regulation; MIN6 insulin promoter-GFP reporter, high-content imaging; stronger effect = higher value; z-score at 5 µM; 190,000 compounds, 0.3% hits;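 active = z-score above 3 at 5 µM with at least 500 cells counted in the well; inconclusive = wells under 500 cells, flagged as cytotoxic or low count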
NCF1 inh = p47phox (human) inhibition; p47phox/p22phox peptide binding, fluorescence polarization, 2 h; inhibition, % at 24.7 µM; 220,000 compounds, 0.53% hits; AID 1274;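 active = inhibition above about 30%, limit read from the data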;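 note: 0% = p47phox with labelled peptide and 100% = labelled peptide alone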
Autophagy HCS = modulators of autophagy; MEF GFP-LC3 puncta imaging; test concentration mostly 10 µM; calls only at 10 µM (by protocol); 190,000 compounds, 0.98% hits;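 active = percentage of spot-positive cells more than 3 SD above its plate mean, without a fluorescence outlier flag or 80% toxicity; inconclusive = no clear call, values can overlap the other calls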;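 note: spot-positive cell cutoff set from DMSO-treated cells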
TNAP inh hiacc = blocks human TNAP under high phosphate acceptor concentration | AID 1135 | 200,000 compounds, 0.03% hits | inhibition, % at 20 µM | P05186 | purified TNAP, CDP-star luminescence, 1 M DEA;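 active = over 50% inhibition of tissue-nonspecific alkaline phosphatase at 20 µM in the single-dose screen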;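 note: plate controls were DMSO wells for no effect and EDTA-quenched wells as full inhibition for full effect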
Active calls of the source: *; i = inactive; ? = inconclusive; nt = not tested or not shown; + = active, no number. Sampled rows, rich in hits. Any-hit rate of the full collection: about 1.8%.

SMILES | TNAP inh noacc | TNAP act hi DEA | Ins promoter up | NCF1 inh | Autophagy HCS | TNAP inh hiacc
COc1cc(/C=C2\SC(=O)N(CCNC(=O)c3sc4cc(F)ccc4c3Cl)C2=O)cc(OC)c1OC | -5.3 | 1.1 | -1.08 | nt | + | -5.5
COc1ccc(S(=O)(=O)NCC2CCCN(C(=O)c3sccc3C)C2)cc1 (stereo unspecified) | -5.2 | 1.1 | -0.42 | -15.9 | + | -5.6
O=C(NNC(=O)C1CC=CCC1C(=O)O)c1ccc(Cl)cc1 (stereo unspecified) | -4.5 | 1 | 0.45 | 17.3 | i | -3.2
COc1ccc(-n2c(Cc3cccn3C)nnc2SCC(=O)Nc2ccccc2C)cc1 | -10.0 | 1 | 0.11 | -30.0 | i | -2.4
Cc1ccc(Nc2nc(N)nc(CN3CCc4ccccc4C3)n2)cc1 | -0.7 | 1.1 | 0.39 | 77.1* | i | -6.3
COc1ccc(-c2[nH]n(-c3ccc([N+](=O)[O-])cc3)c(=O)c2C=NCCN2CCNCC2)cc1 | 9.3 | 0.9 | 0.35 | -2.5 | i | 5.7
CCCC(=Nc1ccccc1OC)C1=C(O)CC(c2ccccc2)CC1=O (stereo unspecified) | -4.5 | 1 | 0.42 | 3.6 | i | -2.3
CN1CCN(CC(O)(c2ccc(Cl)cc2)c2ccc(Cl)cc2)CC1 | -6.4 | 1 | -1.92 | -5.5 | + | -1.6
NC(=O)c1nsc(C(=O)N(c2cccc(F)c2)C(C(=O)NCC2CCCO2)c2cccs2)c1N (stereo unspecified) | -7.7 | 1 | -0.01 | -8.4 | i | -0.5
CCOC(=O)CSc1nc2cccnc2n1C | -4.1 | 1 | -0.04 | -4.8 | i | -2.9
CCc1nnc(NS(=O)(=O)c2ccc(N3C(=O)c4ccc(C(=O)O)cc4C3=O)cc2)s1 | -6.9 | 1 | -0.5 | -15.6 | i | -1.8
Fc1ccc(C[n+]2csc3ccccc32)cc1 | 12.9 | 1 | nt | -5.2 | i | -1.3
Cc1ccn2c(NC3CCCCC3)c(C)nc2c1 | 8.0 | 1 | 3.89* | 6.9 | i | 0.4
Cc1ccc(NC(=O)Nc2nc(-c3ccc(C)s3)cs2)cc1 | -16.0 | 1 | 0.05 | -4.5 | i | -3.9
C=CCN(CC=C)S(=O)(=O)c1ccc(C(=O)Nc2nnc(COC)o2)cc1 | -9.4 | 1 | 0.1 | 3.4 | + | -1.1
O=C(NC1CCCCC1)c1cnn2c(C(F)(F)F)cc(-c3ccco3)nc12 | -4.8 | 1 | -0.74 | 0.5 | i | -2.3
O=C(O)CNC(=S)N(Cc1ccccc1)Cc1cccnc1 | -6.2 | 1.1 | 0.31 | -2.1 | + | -5.5
O=C1C(=O)N(Cc2ccco2)C(c2cccs2)/C1=C(\O)c1cccc([N+](=O)[O-])c1 (stereo unspecified) | nt | nt | nt | -13.3 | nt | nt
O=[N+]([O-])c1cccc(/C=C/c2nc(C=Nc3ccc4ccccc4c3)c(O)o2)c1 | 18.5 | 0.8 | nt | 19.0 | + | 15.3
CCOc1cccc2sc(Cl)nc12 | -0.2 | 1 | nt | -1.1 | i | 0.0
O=C(COc1ccccc1)Nc1nnc(-c2ccc3c(c2)CCCC3)o1 | -12.7 | 1 | 0.1 | 167.9* | nt | -4.8
C=CCNc1ncnc2sc(SC)nc12 | nt | nt | -0.43 | -4.2 | nt | nt
COc1cc(-c2ccc(NC(=O)CN3CCC(C)CC3)c(OC)c2)ccc1NC(=O)CN1CCC(C)CC1 | -6.0 | 1 | 0.06 | -5.6 | + | 0.9
CCN(CC(=O)NC1CCS(=O)(=O)C1)c1ccc(S(C)(=O)=O)cc1[N+](=O)[O-] (stereo unspecified) | -2.2 | 0.9 | 1.18 | -13.5 | + | 7.8
CCN1CCCc2cc(CN(CCN3CCOCC3)C(=O)Nc3ccc(C)c(C)c3)ccc21 | -11.1 | 1 | -0.32 | 11.6 | i | -3.4
SMILES | TNAP inh noacc | TNAP act hi DEA | Ins promoter up | NCF1 inh | Autophagy HCS | TNAP inh hiacc
Cn1cc(Br)c(-c2cccc(NC(=O)CCC(=O)O)c2)n1 | nt | nt | 0.47 | -1.1 | nt | nt
O=C(COc1ccc(/C=N/NC(=O)c2cc3ccccc3o2)cc1Br)Nc1ccccc1 | 8.4 | 1.1 | nt | 38.3* | i | -5.9
O=C(NCCc1ccccc1)C(=S)N1CCCCC1 | -11.7 | 1.1 | 0.38 | -2.5 | i | -9.2
COc1cc(OC)c(OC)cc1/C=N/NC(=S)NCCN1CCOCC1 | -11.6 | 1 | -0.08 | -3.4 | + | -3.3
CN(C)CCNc1oc(COc2ccc(-c3ccccc3)cc2)nc1C#N | -6.7 | 1 | -1.18 | -7.6 | + | -3.9
COc1ccc(-c2ccc(C#N)c(SCC(=O)Nc3sc4c(c3C#N)CCC4)n2)cc1OC | -16.1 | 1 | -0.48 | 34.2* | + | 1.6
O=C(NC1CCCC1)C(c1ccc(F)cc1)N(Cc1ccc(Cl)cc1)C(=O)CCl (stereo unspecified) | -2.7 | 1 | 0.52 | -11.7 | + | 2.7
COc1ccc(-c2cnnc(N/N=C/c3ccc(O)c(O)c3)n2)cc1 | 56.2* | 0.6 | -0.5 | -41.2 | i | 35.8
CCOc1ccc(OCC)c2sc(C)nc12 | -7.6 | 1.1 | 0.51 | 59.4* | i | -9.1
COc1ccc(NC(=S)N(CCCN2CCCC2)Cc2cccn2Cc2ccc(Cl)cc2)cc1Cl | -4.2 | 1.1 | -3.83 | 43.1* | + | -5.4
CC(=O)c1sc(NC(=O)COc2ccc(C)c(C)c2)nc1C | -9.1 | 1.1 | 0.29 | -27.9 | i | -6.1
CC(C)Cc1ccc(/C(=N/O)C(=O)O)s1 | 17.3 | 1.1 | nt | 58.5* | i | -5.6
CCOC(=O)/C(=N\Nc1ccccc1[N+](=O)[O-])c1csc(N)n1 | 18.9 | 0.9 | -1.6 | 2.3 | i | 7.8
Cc1ccc(-c2nn(-c3ccccc3)cc2NC(=O)CCl)cc1 | 2.5 | 1 | 0.27 | -13.1 | i | 4.8
Cc1csc(NC(=O)CSc2ncnc3c2cnn3-c2ccccc2Cl)n1 | -1.5 | 1 | 0.99 | -1.7 | i | 2.6
Clc1ccc(C[n+]2csc3ccccc32)cc1 | 13.1 | 1 | -0.3 | -12.2 | + | -4.0
CCOC(=O)CC1C(=O)NCCN1S(=O)(=O)c1ccc(OC)cc1 (stereo unspecified) | -7.5 | 1 | -0.32 | -0.9 | i | -0.5
FC(F)(F)c1cccc(NC(=S)N(CCCN2CCCC2)Cc2cccn2Cc2ccc(Cl)cc2)c1 | -14.3 | 1 | -2.05 | 35.4* | + | -4.9
S=C(NCC1CCCO1)N1CCN(Cc2ccccc2)CC1 (stereo unspecified) | -5.7 | 1 | 0.2 | -2.0 | i | -4.3
COc1cccc2c3c(c(C)nc12)CCN3c1ccccc1 | -2.2 | 1 | nt | 3.0 | + | -3.8
CCOC(=O)c1c(NC(=O)C(C)N2CCN(S(=O)(=O)c3cccs3)CC2)sc2c1CCC(C)C2 (stereo unspecified) | -11.2 | 1.1 | -0.28 | -16.6 | i | -8.1
CCCCCCc1cc2cc(-c3nnc(-c4ccccc4O)o3)c(=O)oc2cc1O | 7.9 | 0.8 | 7.49* | -1.1 | + | 20.1
CC(=O)c1nc(N2C(=O)CC(Cc3cccc(C)c3)C2=O)sc1C (stereo unspecified) | -6.1 | 1 | 0.01 | -4.9 | i | -2.0
COc1cc(CNCc2cccnc2)ccc1OCc1ccccc1 | -4.1 | 1 | 1.79 | 0.3 | + | -1.2
CN(CCO)CC(O)Cn1cnc2c1c(=O)n(C)c(=O)n2C (stereo unspecified) (tested in a mixture with another compound) | -12.9 | 1.1 | nt | 0.6 | i | -5.0
COc1cc2c(OC(C)=O)c3c(c(-c4ccc5c(c4)OCO5)c2cc1OC)C(=O)OC3 | -4.4 | 1 | -1.65 | -11.0 | + | -3.0
